Values after ≈ are worked out from the molar mass of the structure shown.
How the values were obtained:
[1] = system: Staphylococcus epidermidis; assay: Antibacterial activity against Staphylococcus epidermidis ATCC 35547 after 16 to 20 hrs by broth microdilution method; format: functional
[2] = system: Staphylococcus haemolyticus; assay: Antibacterial activity against Staphylococcus haemolyticus ATCC 29970 after 16 to 20 hrs by broth microdilution method; format: functional
Streptococcus oralis = assay: Antibacterial activity against Streptococcus oralis ATCC 9811 after 16 to 20 hrs by broth microdilution method; format: functional
Streptococcus pyogenes = assay: Antibacterial activity against Streptococcus pyogenes ATCC 49399 after 16 to 20 hrs by broth microdilution method; format: functional
Bacillus cereus = assay: Antibacterial activity against Bacillus cereus ATCC 13061 after 16 to 20 hrs by broth microdilution method; format: functional
Bacillus licheniformis = assay: Antibacterial activity against Bacillus licheniformis ATCC 12759 after 16 to 20 hrs by broth microdilution method; format: functional
Enterococcus faecium [3] = assay: Antibacterial activity against vancomycin-susceptible Enterococcus faecium 119-39A clinical isolate after 16 to 20 hrs by broth microdilution method; format: functional
Enterococcus faecium [4] = assay: Antibacterial activity against Enterococcus faecium NCTC 7171 after 16 to 20 hrs by broth microdilution method; format: functional
Staphylococcus aureus [5] = assay: Antibacterial activity against methicillin-resistant Staphylococcus aureus ATCC 27660 in po dosed ICR mouse peritonitis infection model assessed as survival rate administered at 1 hr post infection; format: functional; conditions: ATCC 27660, po
Summary of the method: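 Female ICR mice, 6–8 weeks, given 0.5 mL ip of S. aureus (final 5×10^7 cfu/mL in 5% mucin). Six mice per dose level; a single oral dose at 1 h post-infection.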

Staphylococcus aureus [6] = assay: Antibacterial activity against mecA-positive, ciprofloxacin/gentamicin/oxacillin/penicillin/linezolid-resistant Staphylococcus aureus NRS119 after 16 to 20 hrs by broth microdilution method; format: functional
Staphylococcus aureus [7] = assay: Antibacterial activity against mecA-positive, ciprofloxacin/gentamicin/oxacillin/penicillin/linezolid-resistant Staphylococcus aureus NRS120 after 16 to 20 hrs by broth microdilution method; format: functional
Enterococcus faecium [8] = assay: Antibacterial activity against vancomycin-resistant Enterococcus faecium 106 clinical isolate after 16 to 20 hrs by broth microdilution method
[9] = Plasma protein binding in human by equilibrium dialysis assay
Staphylococcus aureus [10] = assay: Antibacterial activity against vancomycin/methicillin-resistant Staphylococcus aureus VRS2 clinical isolate after 16 to 20 hrs by broth microdilution method; format: functional
Enterococcus faecalis [11] = assay: Antibacterial activity against Enterococcus faecalis ATCC 29212 after 16 to 20 hrs by broth microdilution method; format: functional
Enterococcus faecalis [12] = assay: Antibacterial activity against vancomycin-susceptible Enterococcus faecalis 201 clinical isolate after 16 to 20 hrs by broth microdilution method; format: functional
Enterococcus faecalis [13] = assay: Antibacterial activity against vancomycin-resistant Enterococcus faecalis 99 clinical isolate after 16 to 20 hrs by broth microdilution method; format: functional
[14] = Plasma protein binding in human at 10 uM after 6 hrs by equilibrium dialysis assay; format: ADME, cell-free
HepG2 = assay: Cytotoxicity against human HepG2 cells assessed as cell viability after 16 hrs by XTT assay; format: cell-based; conditions: HepG2, 16 h
Summary of the method: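 HepG2 cells were run in triplicate in an XTT viability assay. IC50 was derived from the concentration–response data.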

Staphylococcus aureus [15] = assay: Antibacterial activity against methicillin-sensitive Staphylococcus aureus ATCC 29213 after 16 to 20 hrs by broth microdilution method; format: functional
Staphylococcus aureus [16] = assay: Antibacterial activity against mecA-positive, methicillin/oxacillin/tetracycline-resistant and vancomycin/linezolid susceptible Staphylococcus aureus ATCC 27660 after 16 to 20 hrs by broth microdilution method; format: functional
Staphylococcus aureus [17] = assay: Antibacterial activity against mecA-positive, methicillin/oxacillin/tetracycline-resistant and vancomycin/linezolid susceptible Staphylococcus aureus COL after 16 to 20 hrs by broth microdilution method; format: functional
Staphylococcus aureus [18] = assay: Antibacterial activity against vancomycin/methicillin-resistant Staphylococcus aureus VRS1 clinical isolate after 16 to 20 hrs by broth microdilution method; format: functional

Row | SMILES | MIC [1] [µg/mL] | MIC [2] [µg/mL] | MIC (Streptococcus oralis) [µg/mL] | MIC (Streptococcus pyogenes) [µg/mL] | MIC (Bacillus cereus) [µg/mL] | MIC (Bacillus licheniformis) [µg/mL] | MIC (Enterococcus faecium [3]) [µg/mL] | MIC (Enterococcus faecium [4]) [µg/mL] | MIC (Staphylococcus aureus [6]) [µg/mL] | MIC (Staphylococcus aureus [7]) [µg/mL] | MIC (Enterococcus faecium [8]) [µg/mL] | fraction unbound [9] | MIC (Staphylococcus aureus [10]) [µg/mL] | MIC (Enterococcus faecalis [11]) [µg/mL] | MIC (Enterococcus faecalis [12]) [µg/mL] | MIC (Enterococcus faecalis [13]) [µg/mL] | PPB [14] [%] | IC50 (HepG2) [µg/mL] | MIC (Staphylococcus aureus [16]) [µg/mL] | MIC (Staphylococcus aureus [17]) [µg/mL] | also measured
1 | CC(=O)NC[C@H]1CN(c2ccc(N3CCOCC3)c(F)c2)C(=O)O1 [LINEZOLID] | 1 (≈ 2.96 µM) | 2 (≈ 5.93 µM) | 1 (≈ 2.96 µM) | 1 (≈ 2.96 µM) | 1 (≈ 2.96 µM) | 1 (≈ 2.96 µM) | 2 (≈ 5.93 µM) | 2 (≈ 5.93 µM) | 32 (≈ 94.9 µM) | 32 (≈ 94.9 µM) | 1 (≈ 2.96 µM) |  |  |  |  |  |  |  |  |  | ED50 (Staphylococcus aureus [5]): 2.8 mg/kg
2 | Cc1onc(-c2ccccc2)c1C(=O)N[C@@H]1C(=O)N2[C@@H]1SC(C)(C)[C@@H]2C(=O)O [OXACILLIN] |  |  |  |  |  |  |  |  |  |  |  | < 0.09 |  |  |  |  |  |  |  |  | 
3 | CCCCCCCCCC(=O)N[C@@H](Cc1c[nH]c2ccccc12)C(=O)N[C@H](CC(N)=O)C(=O)N[C@@H](CC(=O)O)C(=O)N[C@@H]1C(=O)NCC(=O)N[C@@H](CCCN)C(=O)N[C@@H](CC(=O)O)C(=O)N[C@H](C)C(=O)N[C@@H](CC(=O)O)C(=O)NCC(=O)N[C@H](CO)C(=O)N[C@@H]([C@H](C)CC(=O)O)C(=O)N[C@@H](CC(=O)c2ccccc2N)C(=O)O[C@@H]1C |  |  |  |  |  |  |  |  |  |  |  | < 0.09 |  |  |  |  |  |  |  |  | 
4 | C#Cc1c[nH]nc1-c1nc(-c2ccc(Oc3ccc(C(F)(F)F)cc3)cc2)no1 | > 128 | > 128 | > 128 | > 128 | > 128 | > 128 | > 128 | > 128 | 32 (≈ 80.7 µM) | > 128 | > 128 |  | 0.5 (≈ 1.26 µM) | > 128 | > 128 | > 128 | 96.4 | 9.8 (≈ 24.7 µM) | 0.5 (≈ 1.26 µM) | > 128 | MIC (Staphylococcus aureus [15]): 0.25 µg/mL (≈ 0.631 µM); MIC (Staphylococcus aureus [18]): 1 µg/mL (≈ 2.52 µM)
5 | FC(F)(F)c1ccc(Oc2ccc(-c3noc(-c4n[nH]cc4Cl)n3)cc2)cc1 | > 128 | > 128 | > 128 | > 128 | > 128 | > 128 | > 128 | 16 (≈ 39.3 µM) |  | 64 (≈ 157 µM) | > 128 |  | 0.5 (≈ 1.23 µM) | > 128 | > 128 | > 128 | 97.8 | 24.1 (≈ 59.3 µM) | 2 (≈ 4.92 µM) | > 128 | MIC (Staphylococcus aureus [18]): 1 µg/mL (≈ 2.46 µM)
